Test results taken from ChEMBL document CHEMBL4011632, “Design, Synthesis, and Evaluation of Thiazolidine-2,4-dione Derivatives as a Novel Class of Glutaminase Inhibitors” (J Med Chem, 2017).
The source made the active and inactive calls. No cut-off for these calls is given here.

Columns and labels:
[1] = Total clearance in Sprague-Dawley rat at 0.1 mg/kg, iv by HPLC-MS analysis; assay type: ADME, organism-based; settings: in vivo
Outline: (§1)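 Male rats (330−380 g, 9−10 weeks old), jugular-vein cannulated 1 day before dosing, n = 3. Dosed iv in DMA/PEG400 (20%/80%, v/v) or po in 1% CMC/0.5% Tween-80. Blood (100 μL) drawn at 0, 2 min, 5 min (iv only), 15 and 30 min, and 1, 2, 4, 6, 8 and 24 h. Plasma measured by LC-MS/MS; parameters from noncompartmental analysis.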

[2] = Inhibition of recombinant human His-tagged KGA S384A mutant expressed in Escherichia coli BL21(DE3)pLysS using glutamine substrate preincubated for 10 mins followed by substrate addition measured after 60 mins
[3] = Inhibition of recombinant human His-tagged KGA R387A mutant expressed in Escherichia coli BL21(DE3)pLysS using glutamine substrate preincubated for 10 mins followed by substrate addition measured after 60 mins
[4] = Inhibition of recombinant human His-tagged KGA R387L mutant expressed in Escherichia coli BL21(DE3)pLysS using glutamine substrate preincubated for 10 mins followed by substrate addition measured after 60 mins
[5] = Inhibition of recombinant human His-tagged KGA K507A mutant expressed in Escherichia coli BL21(DE3)pLysS using glutamine substrate preincubated for 10 mins followed by substrate addition measured after 60 mins
[6] = species: Homo sapiens; experiment: Selectivity ratio of IC50 for recombinant human His-tagged KGA S384A mutant expressed in Escherichia coli BL21(DE3)pLysS to IC50 for human His-tagged KGA (L123 to L669 residues) expressed in Escherichia coli BL21(DE3)pLysS
[7] = species: Homo sapiens; experiment: Selectivity ratio of IC50 for recombinant human His-tagged KGA R387A mutant expressed in Escherichia coli BL21(DE3)pLysS to IC50 for human His-tagged KGA (L123 to L669 residues) expressed in Escherichia coli BL21(DE3)pLysS
[8] = species: Homo sapiens; experiment: Selectivity ratio of IC50 for recombinant human His-tagged KGA R387L mutant expressed in Escherichia coli BL21(DE3)pLysS to IC50 for human His-tagged KGA (L123 to L669 residues) expressed in Escherichia coli BL21(DE3)pLysS
[9] = tested on: ASPC1; experiment: Synergistic cytotoxicity against human Aspc-1 cells assessed as reduction in cell viability at ED50 in presence of doxorubicin by MTS assay; assay type: functional
Outline: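 AsPC-1 cells treated with compound combinations and viability read by MTS. Combination index at ED50, ED75 and ED90 calculated by the Chou−Talalay method. CI = 1 additive, <1 synergism, >1 antagonism. Representative of three independent experiments.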

[10] = Terminal half life in Sprague-Dawley rat at 2 mg/kg, iv by HPLC-MS analysis; assay type: ADME, organism-based; settings: in vivo, read-out: beta t1/2 (converted); outline: as §1
[11] = AUC (0 to infinity) in Sprague-Dawley rat at 2 mg/kg, iv by HPLC-MS analysis; assay type: ADME, organism-based; design: dose 2 mg/kg, route intravenous, time infinity; settings: in vivo; outline: as §1
[12] = tested on: ASPC1; experiment: Antitumor activity against human Aspc-1 cells xenografted in Balb/cAnN.Cg-Foxn1nu/CrlNarl nude mouse assessed as tumor growth inhibition at 50 mg/kg, ip once daily administered for 5 days followed by 2 days without dosing for 68 days relative to control; assay type: functional; settings: read-out: TGI
Outline: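 Male nude mice (7−8 weeks, 18−22 g) received 4.5 × 10^6 AsPC-1 cells sc in the right flank, in HBSS mixed 1:1 with Matrigel. Mice were randomized once mean tumor reached ~100 mm3 (day 1). Dosing was ip once daily, 5 days on/2 days off, with 2% DMSO/PBS as vehicle. Tumors were measured twice weekly, V = ab²/2. %TGI = [1 − ((Tt − T0)/(Ct − C0))] × 100 from median volumes; Student's t test.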

[13] = tested on: Mus musculus; experiment: Toxicity in BALB/CAnN.Cg-Foxn1nu/CrlNarl mouse xenografted with human Aspc-1 cells assessed as overt toxicity at 25 to 50 mg/kg, ip once daily administered for 5 days followed by 2 days without dosing for 68 days; assay type: organism-based, BALB/C; settings: in vivo
[14] = tested on: HCC1806; experiment: Synergistic cytotoxicity against human HCC1806 cells assessed as reduction in cell viability at ED50 in presence of BPTES by MTS assay; assay type: functional
Outline: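 HCC1806 breast carcinoma cells seeded at 3000 cells/well and co-treated with the inhibitor and BPTES; viability read by MTS. […] Three independent experiments.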

[15] = molecular target: T1, Peroxisome proliferator-activated receptor delta (Homo sapiens) (UniProt Q03181); experiment: Transactivation of GAL4-DBD fused human PPARdelta LBD (165 to 441 residues) expressed in African green monkey CV1 cells after 18 to 24 hrs by luciferase reporter gene assay; assay type: cell-based
T1 sequence (whole entry): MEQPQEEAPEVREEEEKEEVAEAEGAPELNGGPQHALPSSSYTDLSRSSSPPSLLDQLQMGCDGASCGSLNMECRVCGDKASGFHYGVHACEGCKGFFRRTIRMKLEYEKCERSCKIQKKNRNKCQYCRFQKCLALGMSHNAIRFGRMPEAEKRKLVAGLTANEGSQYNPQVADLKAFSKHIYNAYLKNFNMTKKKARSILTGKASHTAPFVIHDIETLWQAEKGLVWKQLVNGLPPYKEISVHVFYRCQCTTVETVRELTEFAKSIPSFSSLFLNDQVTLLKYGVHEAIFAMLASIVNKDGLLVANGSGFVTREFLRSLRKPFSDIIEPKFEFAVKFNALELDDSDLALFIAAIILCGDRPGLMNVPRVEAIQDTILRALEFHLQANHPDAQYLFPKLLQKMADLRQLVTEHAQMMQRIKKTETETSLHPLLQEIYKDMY

[16] = molecular target: T2, Peroxisome proliferator-activated receptor gamma (Homo sapiens) (UniProt P37231); experiment: Transactivation of GAL4-DBD fused human PPARgamma LBD (199 to 477 residues) expressed in African green monkey CV1 cells after 18 to 24 hrs by luciferase reporter gene assay; assay type: cell-based
T2 sequence (whole entry): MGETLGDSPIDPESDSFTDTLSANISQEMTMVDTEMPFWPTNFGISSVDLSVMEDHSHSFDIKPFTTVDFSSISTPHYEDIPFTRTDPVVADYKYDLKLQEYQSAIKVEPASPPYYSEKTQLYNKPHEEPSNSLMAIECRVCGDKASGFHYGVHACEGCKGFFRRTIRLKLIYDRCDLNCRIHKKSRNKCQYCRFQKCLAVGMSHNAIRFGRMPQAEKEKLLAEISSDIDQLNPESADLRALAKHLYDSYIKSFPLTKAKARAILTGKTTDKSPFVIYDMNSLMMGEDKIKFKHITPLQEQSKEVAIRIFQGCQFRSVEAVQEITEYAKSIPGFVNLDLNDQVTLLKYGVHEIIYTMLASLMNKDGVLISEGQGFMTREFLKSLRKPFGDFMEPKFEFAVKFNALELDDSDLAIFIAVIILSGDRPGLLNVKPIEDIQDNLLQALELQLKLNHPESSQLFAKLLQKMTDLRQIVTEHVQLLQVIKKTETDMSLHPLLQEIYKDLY

clearance [1] [mL/min/kg] | IC50 [2] [nM] | IC50 [3] [nM] | IC50 [4] [nM] | IC50 [5] [nM] | Ratio IC50 [6] | Ratio IC50 [7] | Ratio IC50 [8] | half-life [10] [h] | AUC(0-inf) [11] [ng·h/mL] | Activity [15] | Activity [16] | Compound | CI [9] | inhibition in vivo at 50 mg/kg [12] [%] | Activity [13] | CI [14]
0.4 | 361 | > 50000 | 1270 | 1040 | 3.5 | > 490 | 12.5 | – | – | – | – | Cc1cc(/C=C2\SC(=O)NC2=O)c(C)n1-c1ccc(-c2ccc(/C=C3\SC(=O)NC3=O)cc2)cc1 | 0.45 - 0.68 | – | – | –
– | – | – | – | – | – | – | – | 5 | 43600 | inactive | inactive | O=C1NC(=O)/C(=C/c2ccc(-c3ccc(-n4c(-c5cccs5)cc(/C=C5\SC(=O)NC5=O)c4-c4cccs4)cc3)cc2)S1 | 0.45 - 0.68 | 49 | Non-Toxic | 0.13 - 0.14
– | 87 | 10900 | 770 | 269 | 1.5 | 191 | 13.5 | – | – | inactive | inactive | Cc1cc(/C=C2\SC(=O)NC2=O)c(C)n1-c1ccc(-c2ccc(/C=C3\SC(=O)NC3=O)c(Cl)c2)cc1 | – | – | – | –
